Active and inactive are the calls of the source. The calls are words filed in the database; no cut-off is given here.
Tests used:
[1] = target: Cellular tumor antigen p53 (Homo sapiens) (UniProt P04637); experiment: Activation of p53 in human A549 cells assessed as downregulation of CHAC1 gene expression at 2 uM after 48 hrs by microarray analysis relative to control; format: cell-based
Summary of the method: (§1)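 A549 cells plated at 2×10^5 cells/well, treated 48 h at 2 μM, with DMSO vehicle as control. Whole-genome transcriptional profiling followed the manufacturer's protocol. Total RNA integrity was checked by Bioanalyzer before arraying.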

[2] = target: Cellular tumor antigen p53 (Homo sapiens) (UniProt P04637); experiment: Activation of p53 in human A549 cells assessed as upregulation of EDA2R gene expression at 2 uM after 48 hrs by microarray analysis relative to control; format: cell-based; summary of the method: as §1
A549 [3] = experiment: Upregulation of MIR4713 gene expression in human A549 cells at 2 uM after 48 hrs by microarray analysis relative to control; format: functional; summary of the method: as §1
A549 [4] = experiment: Upregulation of SULF2 gene expression in human A549 cells at 2 uM after 48 hrs by microarray analysis relative to control; format: functional; summary of the method: as §1
[5] = target: Cellular tumor antigen p53 (Homo sapiens) (UniProt P04637); experiment: Activation of p53 in human A549 cells assessed as upregulation of FDXR gene expression at 2 uM after 48 hrs by microarray analysis relative to control; format: cell-based; summary of the method: as §1
dsDNA [6] = experiment: Binding affinity to 5'-ACTTATCCACTATAGA-3'/3'-TGAATAGGTGATATCT-5' dsDNA (unknown origin) assessed as change in melting temperature at 2.5 uM by spectrophotometric method; format: nucleic-acid assay
A549 [7] = experiment: Upregulation of ANKRD1 gene expression in human A549 cells at 2 uM after 48 hrs by microarray analysis relative to control; format: functional; summary of the method: as §1
[8] = target: Cellular tumor antigen p53 (Homo sapiens) (UniProt P04637); experiment: Activation of p53 in human A549 cells assessed as upregulation of CYFIP2 gene expression at 2 uM after 48 hrs by microarray analysis relative to control; format: cell-based; summary of the method: as §1
[9] = target: Cellular tumor antigen p53 (Homo sapiens) (UniProt P04637); experiment: Activation of p53 in human A549 cells assessed as upregulation of CD70 gene expression at 2 uM after 48 hrs by microarray analysis relative to control; format: cell-based; summary of the method: as §1
A549 [10] = experiment: Upregulation of WDR63 gene expression in human A549 cells at 2 uM after 48 hrs by microarray analysis relative to control; format: functional; summary of the method: as §1
[11] = target: Cellular tumor antigen p53 (Homo sapiens) (UniProt P04637); experiment: Activation of p53 in human A549 cells assessed as upregulation of BTG2 gene expression at 2 uM after 48 hrs by microarray analysis relative to control; format: cell-based; summary of the method: as §1
A549 [12] = experiment: Upregulation of ABCA12 gene expression in human A549 cells at 2 uM after 48 hrs by microarray analysis relative to control; format: functional; summary of the method: as §1
[13] = target: Cellular tumor antigen p53 (Homo sapiens) (UniProt P04637); experiment: Activation of p53 in human A549 cells assessed as upregulation of MDM2 gene expression at 2 uM after 48 hrs by microarray analysis relative to control; format: cell-based; summary of the method: as §1
A549 [14] = experiment: Antiproliferative activity against human A549 cells after 96 hrs by WST8 assay; format: functional, cell-based
Summary of the method: (§2)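 Cells seeded at 5×10^3 per well and grown 24 h at 37°C, 5% CO2. A549 medium was DMEM with 10% FBS and 2 mM L-glutamine. SW620 medium had 10% FBS and 1% penicillin/streptomycin. Medium was then replaced with conjugate at 0.1, 1, 5 or 10 μM for 96 h. WST-8 reagent was added and absorbance read at 450 nm. Results are mean ± SD.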

A549 [15] = experiment: Upregulation of SCARNA7 gene expression in human A549 cells at 2 uM after 48 hrs by microarray analysis relative to control; format: functional; summary of the method: as §1
A549 [16] = experiment: Upregulation of MIR3685 gene expression in human A549 cells at 2 uM after 48 hrs by microarray analysis relative to control; format: functional; summary of the method: as §1
A549 [17] = experiment: Upregulation of UIMC1 gene expression in human A549 cells at 2 uM after 48 hrs by microarray analysis relative to control; format: functional; summary of the method: as §1
A549 [18] = experiment: Downregulation of TAS2R30 gene expression in human A549 cells at 2 uM after 48 hrs by microarray analysis relative to control; format: functional; summary of the method: as §1
A549 [19] = experiment: Upregulation of MIR3189 gene expression in human A549 cells at 2 uM after 48 hrs by microarray analysis relative to control; format: functional; summary of the method: as §1
SW-620 = experiment: Antiproliferative activity against human SW620 cells harboring p53 mutant assessed as cell viability at 10 uM after 96 hrs by WST8 assay relative to control; format: functional; conditions: SW-620, 96 h, read-out: Activity; summary of the method: as §2
[20] = target: Cellular tumor antigen p53 (Homo sapiens) (UniProt P04637); experiment: Activation of p53 in human A549 cells assessed as upregulation of SPATA18 gene expression at 2 uM after 48 hrs by microarray analysis relative to control; format: cell-based; summary of the method: as §1
A549 [21] = experiment: Downregulation of ALDH1L2 gene expression in human A549 cells at 2 uM after 48 hrs by microarray analysis relative to control; format: functional; summary of the method: as §1
A549 [22] = experiment: Upregulation of POLH gene expression in human A549 cells at 2 uM after 48 hrs by microarray analysis relative to control; format: functional; summary of the method: as §1
dsDNA [23] = experiment: Binding affinity to 5'-ACTTATTCCATATAGA-3'/3'-TGAATAAGGTATATCT-5' dsDNA (unknown origin) assessed as change in melting temperature at 2.5 uM by spectrophotometric method; format: nucleic-acid assay
MDA-MB-231 = experiment: Antiproliferative activity against human MDA-MB-231 cells harboring p53 mutant assessed as cell viability at 10 uM after 96 hrs by WST8 assay relative to control; format: functional; conditions: MDA-MB-231, 96 h, read-out: Activity
A549 [24] = experiment: Downregulation of ASNS gene expression in human A549 cells at 2 uM after 48 hrs by microarray analysis relative to control; format: functional; summary of the method: as §1
[25] = target: Cellular tumor antigen p53 (Homo sapiens) (UniProt P04637); experiment: Activation of p53 in human A549 cells assessed as downregulation of STC2 gene expression at 2 uM after 48 hrs by microarray analysis relative to control; format: cell-based; summary of the method: as §1
[26] = target: Cellular tumor antigen p53 (Homo sapiens) (UniProt P04637); experiment: Activation of p53 in human A549 cells assessed as upregulation of TP53INP1 gene expression at 2 uM after 48 hrs by microarray analysis relative to control; format: cell-based; summary of the method: as §1
A549 [27] = experiment: Downregulation of GUSBP3 gene expression in human A549 cells at 2 uM after 48 hrs by microarray analysis relative to control; format: functional; summary of the method: as §1
[28] = target: Cellular tumor antigen p53 (Homo sapiens) (UniProt P04637); experiment: Activation of p53 in human A549 cells assessed as upregulation of SESN1 gene expression at 2 uM after 48 hrs by microarray analysis relative to control; format: cell-based; summary of the method: as §1
A549 [29] = experiment: Downregulation of ULBP1 gene expression in human A549 cells at 2 uM after 48 hrs by microarray analysis relative to control; format: functional; summary of the method: as §1
A549 [30] = experiment: Upregulation of GAS6-AS1 gene expression in human A549 cells at 2 uM after 48 hrs by microarray analysis relative to control; format: functional; summary of the method: as §1
A549 [31] = experiment: Induction of apoptosis in human A549 cells at 2 uM after 48 hrs by Annexin V-FITC/ethidium homodimer-3/Hoechst 33342 staining based fluorescence microscopic method; format: functional, cell-based
Summary of the method: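 A549 cells seeded in chamber slides at 2×10^4 cells/well and exposed to 2 μM for 48 h; vehicle control 0.1% DMSO. Cells were washed in binding buffer and stained with FITC-annexin V (apoptotic), ethidium homodimer III (necrotic) and Hoechst 33342 (all nuclei), then imaged by confocal fluorescence microscopy.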

[32] = target: Cellular tumor antigen p53 (Homo sapiens) (UniProt P04637); experiment: Activation of p53 in human A549 cells assessed as upregulation of DDB2 gene expression at 2 uM after 48 hrs by microarray analysis relative to control; format: cell-based; summary of the method: as §1
A549 [33] = experiment: Upregulation of GDF15 gene expression in human A549 cells at 2 uM after 48 hrs by microarray analysis relative to control; format: functional; summary of the method: as §1
[34] = target: Cellular tumor antigen p53 (Homo sapiens) (UniProt P04637); experiment: Activation of p53 in human A549 cells assessed as downregulation of CARS gene expression at 2 uM after 48 hrs by microarray analysis relative to control; format: cell-based; summary of the method: as §1
[35] = target: Cellular tumor antigen p53 (Homo sapiens) (UniProt P04637); experiment: Activation of p53 in human A549 cells assessed as upregulation of FAS gene expression at 2 uM after 48 hrs by microarray analysis relative to control; format: cell-based; summary of the method: as §1
A549 [36] = experiment: Downregulation of SNORA9 gene expression in human A549 cells at 2 uM after 48 hrs by microarray analysis relative to control; format: functional; summary of the method: as §1
MV4-11 = experiment: Antiproliferative activity against human MV4-11 cells harboring wild type p53 after 96 hrs by WST8 assay; format: functional, cell-based; conditions: MV4-11, 96 h
A549 [37] = experiment: Upregulation of CDKN1A gene expression in human A549 cells at 2 uM after 48 hrs by microarray analysis relative to control; format: functional; summary of the method: as §1
[38] = target: Histone acetyltransferase p300 (Homo sapiens, UniProt Q09472); experiment: Inhibition of p300 (unknown origin) using H3 peptide and acetyl-coA as substrate by fluorometric assay
Sequence of Histone acetyltransferase p300 (Q09472 whole entry, the tested form may be a part): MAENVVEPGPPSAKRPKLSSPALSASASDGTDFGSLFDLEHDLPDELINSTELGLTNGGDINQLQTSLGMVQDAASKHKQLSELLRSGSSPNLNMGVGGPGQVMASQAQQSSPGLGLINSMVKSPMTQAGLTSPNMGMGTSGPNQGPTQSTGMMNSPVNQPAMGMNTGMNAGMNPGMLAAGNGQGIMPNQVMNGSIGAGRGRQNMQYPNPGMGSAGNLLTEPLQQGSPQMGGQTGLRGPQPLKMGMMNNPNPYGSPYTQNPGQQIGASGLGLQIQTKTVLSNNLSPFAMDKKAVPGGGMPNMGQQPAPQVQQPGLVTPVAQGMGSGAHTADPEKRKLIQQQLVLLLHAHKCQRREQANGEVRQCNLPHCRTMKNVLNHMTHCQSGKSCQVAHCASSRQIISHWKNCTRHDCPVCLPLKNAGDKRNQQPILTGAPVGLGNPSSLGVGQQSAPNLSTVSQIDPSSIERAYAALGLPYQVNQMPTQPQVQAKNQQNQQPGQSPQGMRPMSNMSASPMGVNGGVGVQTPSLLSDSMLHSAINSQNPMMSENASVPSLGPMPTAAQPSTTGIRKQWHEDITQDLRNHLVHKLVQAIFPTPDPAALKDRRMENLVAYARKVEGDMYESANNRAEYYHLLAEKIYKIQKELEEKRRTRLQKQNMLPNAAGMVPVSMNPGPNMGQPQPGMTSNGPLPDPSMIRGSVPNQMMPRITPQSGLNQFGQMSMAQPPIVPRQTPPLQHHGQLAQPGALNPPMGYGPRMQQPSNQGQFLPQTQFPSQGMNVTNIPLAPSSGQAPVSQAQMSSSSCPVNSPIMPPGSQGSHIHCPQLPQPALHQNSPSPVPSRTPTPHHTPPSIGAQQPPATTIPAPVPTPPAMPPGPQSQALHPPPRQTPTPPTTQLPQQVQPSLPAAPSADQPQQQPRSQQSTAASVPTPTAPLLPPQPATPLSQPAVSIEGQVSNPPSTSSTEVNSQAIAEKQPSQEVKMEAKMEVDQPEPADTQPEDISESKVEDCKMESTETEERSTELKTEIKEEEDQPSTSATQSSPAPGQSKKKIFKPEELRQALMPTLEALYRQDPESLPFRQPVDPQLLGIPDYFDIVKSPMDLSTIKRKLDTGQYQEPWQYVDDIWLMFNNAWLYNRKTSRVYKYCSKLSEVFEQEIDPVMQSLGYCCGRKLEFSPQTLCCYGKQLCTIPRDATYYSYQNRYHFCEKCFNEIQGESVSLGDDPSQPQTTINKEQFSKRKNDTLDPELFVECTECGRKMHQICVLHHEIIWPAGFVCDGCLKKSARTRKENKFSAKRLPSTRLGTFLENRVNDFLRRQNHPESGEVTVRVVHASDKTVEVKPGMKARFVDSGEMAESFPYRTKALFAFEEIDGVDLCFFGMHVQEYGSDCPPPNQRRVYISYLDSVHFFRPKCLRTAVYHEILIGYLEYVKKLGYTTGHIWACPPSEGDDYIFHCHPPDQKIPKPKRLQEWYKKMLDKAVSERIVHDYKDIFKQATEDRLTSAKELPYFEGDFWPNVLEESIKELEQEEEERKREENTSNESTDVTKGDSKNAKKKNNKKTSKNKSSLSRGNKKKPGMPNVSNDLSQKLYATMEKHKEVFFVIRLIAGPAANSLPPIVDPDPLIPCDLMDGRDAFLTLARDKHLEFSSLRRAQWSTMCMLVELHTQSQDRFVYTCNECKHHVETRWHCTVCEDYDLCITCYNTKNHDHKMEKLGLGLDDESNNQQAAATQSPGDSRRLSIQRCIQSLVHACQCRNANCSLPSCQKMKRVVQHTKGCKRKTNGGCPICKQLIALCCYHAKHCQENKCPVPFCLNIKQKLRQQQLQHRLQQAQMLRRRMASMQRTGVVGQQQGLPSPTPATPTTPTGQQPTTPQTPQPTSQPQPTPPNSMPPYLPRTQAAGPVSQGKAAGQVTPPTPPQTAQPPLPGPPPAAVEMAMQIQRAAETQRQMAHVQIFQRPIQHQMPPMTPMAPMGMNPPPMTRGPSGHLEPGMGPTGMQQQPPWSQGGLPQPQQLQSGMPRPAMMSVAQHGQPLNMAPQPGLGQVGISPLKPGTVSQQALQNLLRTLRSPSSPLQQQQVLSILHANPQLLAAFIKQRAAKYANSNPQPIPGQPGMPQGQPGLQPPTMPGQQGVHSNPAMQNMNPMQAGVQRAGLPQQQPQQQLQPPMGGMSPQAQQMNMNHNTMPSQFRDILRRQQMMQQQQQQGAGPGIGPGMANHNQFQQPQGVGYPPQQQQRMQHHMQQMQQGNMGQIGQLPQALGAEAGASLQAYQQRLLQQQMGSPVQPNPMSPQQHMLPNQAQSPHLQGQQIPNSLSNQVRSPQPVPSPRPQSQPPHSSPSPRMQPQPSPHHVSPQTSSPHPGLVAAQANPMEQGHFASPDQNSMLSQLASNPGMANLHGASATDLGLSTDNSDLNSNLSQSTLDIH
Summary of the method: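 Fluorometric HAT kit assay with recombinant p300 core domain as enzyme and acetyl-CoA plus H3 histone peptide as substrates. Effectors were tested at 1 and 5 μM. HeLa nuclear extract served as positive control, and 0.5% DMSO was set as 100% activity.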

A549 [39] = experiment: Upregulation of NEFL gene expression in human A549 cells at 2 uM after 48 hrs by microarray analysis relative to control; format: functional; summary of the method: as §1

Sequence of Cellular tumor antigen p53 (Homo sapiens) (P04637 whole entry, looked up): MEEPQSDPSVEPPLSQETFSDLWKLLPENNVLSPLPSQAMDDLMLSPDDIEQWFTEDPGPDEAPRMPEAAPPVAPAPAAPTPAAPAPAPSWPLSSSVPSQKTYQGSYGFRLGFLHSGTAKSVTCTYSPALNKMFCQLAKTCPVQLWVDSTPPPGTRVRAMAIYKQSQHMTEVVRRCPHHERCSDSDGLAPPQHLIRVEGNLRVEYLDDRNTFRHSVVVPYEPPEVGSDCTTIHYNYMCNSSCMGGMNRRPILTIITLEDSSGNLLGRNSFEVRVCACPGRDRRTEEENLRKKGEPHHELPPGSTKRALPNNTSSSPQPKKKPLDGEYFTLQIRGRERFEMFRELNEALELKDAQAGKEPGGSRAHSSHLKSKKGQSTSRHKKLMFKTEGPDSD

fold change (FC) [1]: 3.64 | fold change (FC) [2]: 2.53 | fold change (FC) [5]: 2 | ΔTm (dsDNA [6]): 11.5 °C | fold change (FC) [8]: 1.88 | fold change (FC) [9]: 1.83 | fold change (FC) [11]: 2.35 | fold change (FC) [13]: 1.97 | IC50 (A549 [14]; A549, 96 h): 1800 nM | fold change (FC) [20]: 2.98 | ΔTm (dsDNA [23]): 18.1 °C | fold change (FC) [25]: 2.34 | fold change (FC) [26]: 1.85 | fold change (FC) [28]: 1.91 | fold change (FC) [32]: 1.8 | fold change (FC) [34]: 1.9 | fold change (FC) [35]: 1.83 | IC50 (MV4-11): 2600 nM | IC50 [38]: 3900 to 4200 nM
Compound: CC1=NN(c2ccc(C(=O)NCCOCCOCC(=O)NCCC(=O)Nc3cc(C(=O)Nc4cn(C)c(C(=O)Nc5cn(C)c(C(=O)Nc6cc(C(=O)NCCCC(=O)Nc7cc(C(=O)Nc8cc(C(=O)Nc9cc(C(=O)Nc%10cc(C(=O)NCCCN(C)C)n(C)c%10)n(C)c9)n(C)c8)n(C)c7)n(C)c6)n5)n4)n(C)c3)cc2)C(=O)/C1=C/c1ccc(-c2cc(C)c(C)cc2[N+](=O)[O-])o1
fold change (FC) (A549 [3]): 1.94 | fold change (FC) (A549 [4]): 2.13 | fold change (FC) (A549 [7]): 1.81 | fold change (FC) (A549 [10]): 2.03 | fold change (FC) (A549 [12]): 2.42 | Activity (A549 [14]): Dose-dependent effect | fold change (FC) (A549 [15]): 1.89 | fold change (FC) (A549 [16]): 1.89 | fold change (FC) (A549 [17]): 1.94 | fold change (FC) (A549 [18]): 2.01 | fold change (FC) (A549 [19]): 2.32 | viability at 10 µM (SW-620): 78.4% | fold change (FC) (A549 [21]): 1.86 | fold change (FC) (A549 [22]): 1.88 | viability at 10 µM (MDA-MB-231): 69.3% | fold change (FC) (A549 [24]): 2.01 | fold change (FC) (A549 [27]): 2.63 | fold change (FC) (A549 [29]): 2.34 | fold change (FC) (A549 [30]): 1.81 | Activity (A549 [31]): Active | fold change (FC) (A549 [33]): 1.81 | fold change (FC) (A549 [36]): 1.81 | fold change (FC) (A549 [37]): 2.28 | fold change (FC) (A549 [39]): 1.8

Source: ChEMBL document CHEMBL4190249, “Antiproliferative and apoptotic activities of sequence-specific histone acetyltransferase inhibitors” (Eur J Med Chem, 2017)
